The values that follow come from PubChem BioAssay AID463132 (The Scripps Research Institute Molecular Screening Center, 2010).

In the assay the target is Protein phosphatase methylesterase 1 (Homo sapiens) (UniProt Q9Y570). The assay can be described thus: in situ PME-1 inhibition – HeLa cells, western blot, powder samples, late-stage follow-up (AID 463132). The following applies: demethylated PP2A western blot, 1 h, at 0.5 µM, hits give high values. The essentials:
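Test system: HeLa cells with endogenous PME-1 acting on PP2A; medium: FCS-supplemented medium; doses: single compound dose of 0.5 µM; timing: compound exposure of cells for 1 h at 37 °C; measured by: HRP-antibody immunoblot, chemiluminescence; read-out basis: percent inhibition of demethylated PP2A band density versus controls; control set: high DMSO cells, low empty blot region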
(In general: A western blot detects proteins with antibodies after separation by electrophoresis.)

Sequence of Protein phosphatase methylesterase 1 (Homo sapiens) (Q9Y570 whole entry, looked up): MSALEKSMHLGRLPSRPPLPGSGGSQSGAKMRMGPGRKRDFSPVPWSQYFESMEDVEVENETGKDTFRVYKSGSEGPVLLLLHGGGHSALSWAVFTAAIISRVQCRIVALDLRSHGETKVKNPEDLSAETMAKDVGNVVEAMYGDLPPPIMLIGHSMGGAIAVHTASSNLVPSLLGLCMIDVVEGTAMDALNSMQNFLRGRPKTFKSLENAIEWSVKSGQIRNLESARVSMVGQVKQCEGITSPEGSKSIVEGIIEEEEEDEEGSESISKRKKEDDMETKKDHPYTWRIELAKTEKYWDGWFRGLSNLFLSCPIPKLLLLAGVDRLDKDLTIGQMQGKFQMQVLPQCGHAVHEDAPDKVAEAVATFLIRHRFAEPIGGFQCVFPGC

On to `COC(=O)N1C(=O)[C@](c2ccccc2)(C2CCCCC2)N1C(=O)OC`, for which the inhibition (usually how much of the control response was suppressed) was 85%.

With `COC(=O)N1C(=O)[C@](c2ccccc2)(C2CCCC2)N1C(=O)OC`, the inhibition is 85%.
